Results as given in the EternaBench riboswitch data.

Tested on: MS2 coat protein
Test: apparent Kd, MS2 coat protein; higher = weaker binding; RNA-MaP array; FMN 200 µM where present
Procedure, shortened: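 The apparent Kd comes from binding curves fitted cluster by cluster, filtered, and summarised as a median. Those curves followed SNAP-549-labelled MS2 coat protein from 0.7 or 1.5 nM, doubling to 3 µM, on Illumina sequencing-chip clusters where stalled E. coli RNA polymerase had transcribed the designs, without and then with constant ligand. The buffer was 100 mM Tris-HCl pH 7.5, 80 mM KCl, 4 mM MgCl2, BSA, DTT, yeast tRNA and Tween-20, and green signal was normalised to red-channel RNA signal and control-cluster median Fmax.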

[1] = designed as: OFF switch for flavin mononucleotide, no ligand
[2] = ligand present: flavin mononucleotide, designed as: OFF switch for flavin mononucleotide
[3] = designed as: ON switch for flavin mononucleotide, no ligand
[4] = ligand present: flavin mononucleotide, designed as: ON switch for flavin mononucleotide

| Sequence | apparent Kd [1] | apparent Kd [2] | apparent Kd [3] | apparent Kd [4] |
| --- | --- | --- | --- | --- |
| UGGUUGUGUGUCAGGAUAUGGUCUGGUGUUUCGGGCUAGAAGGGACAUGAGGAUCACCCAUGUGGCUGGUGCGC | 149 nM | 186 nM |  |  |
| CUGUUUUUCGCAGGAUAUGCUCCUCCUUUAUUAGCAGAAGGGCGUUAAACAUGAGGAUCACCCAUGUAUGGUAAUGACAUUUUC | 33.6 nM | 209 nM |  |  |
| GUGAGGUCAGGAUAUGCAUGGCGGGACUUGCGUCGUGGCGUGGAGAAGGGACAUGAGGAUCACCCAUGUGGAGC | 55.6 nM | 59.1 nM |  |  |
| GUCAGCUCGUGAGGAUAUACAACACUGCUUCGGCAGUGUAUUAAGAUCACAUGAGGAUCACCCAUGUAGAAGGCACGAGGUGAU | 20.5 nM | 245 nM |  |  |
| UCGCUGUCAGGAUAUCUUAUAUAGAACAUGAGGAUCACCCAUGUUCAUGUAUUCUGUGAGAGAGAAGGGACUCCUU | 15 nM | 17.4 nM |  |  |
| AAGAGCGAUUCUCCCUUCCUACAUGAGGAUCACCCAUGUACGAGAAGGCGCCGUGUAUACCACGGUGAGGAUAUCGUACGUUAC | 5.23 nM | 10.3 nM |  |  |
| GCAUGUAUAUAAGGAUAUGCAUCACUGAGAAAUUUAGUGAGGAAGAUCACAUGAGGAUCACCCAUGUAGAAGGUAUAUACGUGC | 8.23 nM | 53.2 nM |  |  |
| UGUUGUAUUACAGGAUAUCUAUGAUUUUUGUUUAGAGAAGGGUAUUCACAUGAGGAUCACCCAUGUAUAUACGAGGAAGUUGUG |  |  | 60.3 nM | 74.7 nM |
| CGUCGCUGUCGAGAGGAUAUGCGGUGGUGGACAUGAGGAUCACCCAUGUUAGCGAUAGCAUCACGGUAGAAGGCUCUUACGACUG |  |  | 21.4 nM | 20.6 nM |
| GAGACACAUGAGGAUCACCCAUGUGAGGAUAUCCGAAGGACCAAAUUAAGAAUUAAAGGGAGAAGGCACAUAAA | 27 nM | 25.9 nM |  |  |
| ACAUGAGGAUCACCCAUGUAGAAUGGAGAAGGUAGAUACUUGUGACUCUCCCAUGUACAUAGGACUGAGGAUAUUCUAAUAAUU |  |  | 49.6 nM | 40.2 nM |
| UGAACCCAUGUUAGGAUAUCAGGCCGAGGAAGUUCUGAGAAGGGACAUGAGGAUCACCCAUGUAUAAAAGAAAC | 70.6 nM | 41.8 nM |  |  |
| GUGCCUAACUAGAAGGCCGUAUGCAAAGCAUACGGAGGAUAUGGGUUCCGGAAACGGACAUGAGGAUCACCCAUGUGGCACAAA |  |  | 80.4 nM | 10.6 nM |
| UUGGACGUCGUAGGAUAUGUAGGAUAUUCCUACAUGAGGAUCACCCAUGUUGACAUGGAAGAAGGACAGAAGGACGAUGUCCAU |  |  | 566 nM | 14.2 nM |
| CAAUAUAACACAGGAUAUGUCUCGUUUACAUGAGGAUCACCCAUGUCCGAAACAGAAGGGUGACCUGAUAUAGGACGUUAGGUG |  |  | 367 nM | 138 nM |
| AACCUACAUGAGGAUCACCCAUGUAUCUGAGGCACAGGAUAUCGACAGGCAAGACACCUGCGAGAAGGGUGACCUC |  |  | 94 nM | 39.9 nM |
| GGAAAACAUGAGGAUCACCCAUGUGAGGAUAUCGAUGUCCAGAGGGAGGUGCGGGACUCGAGAAGGCACUUGGA | 34.2 nM | 82.8 nM |  |  |
| UGUCGGAGCAGAGGAUAUUACAUGAGGAUCACCCAUGUAUGAACCAAUAGUUGGAAACAGCAAUGUAAGAAGGCUGCUCCGACA | 11.5 nM | 94.6 nM |  |  |
| UUAUUUAUGUAAGGAUAUCGAUUAUAUACACAUCCUACAUGAGGAUCACCCAUGUUUUAUUUUUUCGAGAAGGUACAUUGUCGG |  |  | 51.7 nM | 47.4 nM |
| GGUUAUUGCAAGGAUAUGCUUUUUUUUUAUAUUGCAGAAGGUGCAACAUGAGGAUCACCCAUGUUGGAGGGUUU | 24.5 nM | 42.9 nM |  |  |
